# In paper PMC6528680 (Journal of natural products, 2019):
# Where two headings read alike, the source gives them in different places. Marks after values point to notes of the source that are not given here.
# Experiments:
# recombinant human GUSB = molecular target: T1, recombinant human GUSB (Homo sapiens, UniProt P08236); experiment: GUSB-specificity of substrate deconjugation; format: biochemical; conditions: 37°C, 50 mM sodium acetate buffer pH 5
# T1 sequence (P08236 23-651): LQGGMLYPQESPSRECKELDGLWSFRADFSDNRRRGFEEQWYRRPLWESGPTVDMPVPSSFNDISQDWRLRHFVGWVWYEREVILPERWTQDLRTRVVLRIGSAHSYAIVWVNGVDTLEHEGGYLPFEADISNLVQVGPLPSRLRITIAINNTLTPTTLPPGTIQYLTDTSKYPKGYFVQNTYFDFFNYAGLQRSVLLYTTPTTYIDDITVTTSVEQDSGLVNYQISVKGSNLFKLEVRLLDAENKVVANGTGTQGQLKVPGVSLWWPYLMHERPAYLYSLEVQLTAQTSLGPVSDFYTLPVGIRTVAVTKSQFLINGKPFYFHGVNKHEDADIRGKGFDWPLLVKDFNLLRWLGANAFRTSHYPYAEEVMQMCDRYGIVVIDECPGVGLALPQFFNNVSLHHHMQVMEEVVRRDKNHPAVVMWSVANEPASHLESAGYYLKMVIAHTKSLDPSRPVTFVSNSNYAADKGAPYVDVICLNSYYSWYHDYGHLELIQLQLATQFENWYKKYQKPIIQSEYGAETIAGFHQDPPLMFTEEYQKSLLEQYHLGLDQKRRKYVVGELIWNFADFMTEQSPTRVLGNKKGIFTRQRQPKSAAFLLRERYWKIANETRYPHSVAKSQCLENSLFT
# How it was run: (§1)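 Recombinant human GUSB, HPSE or KL, normalized to molarity, was incubated 30–60 min at 37°C in 50 mM sodium acetate pH 5 with 4-methylumbelliferyl-glucuronide or phenolphthalein-glucuronide at above-Km concentrations. Reactions were quenched. Product was quantified against 4-MU or phenolphthalein standard curves by fluorescence (Ex 360/Em 470 nm) or absorbance at 540 nm. Rates are given as nmol product per enzyme amount per min.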
# recombinant human HPSE = molecular target: T2, recombinant human HPSE (Homo sapiens, UniProt Q9Y251); experiment: GUSB-specificity of substrate deconjugation; format: biochemical; conditions: 37°C, 50 mM sodium acetate buffer pH 5
# T2 sequence (Q9Y251 158-543 limits assumed): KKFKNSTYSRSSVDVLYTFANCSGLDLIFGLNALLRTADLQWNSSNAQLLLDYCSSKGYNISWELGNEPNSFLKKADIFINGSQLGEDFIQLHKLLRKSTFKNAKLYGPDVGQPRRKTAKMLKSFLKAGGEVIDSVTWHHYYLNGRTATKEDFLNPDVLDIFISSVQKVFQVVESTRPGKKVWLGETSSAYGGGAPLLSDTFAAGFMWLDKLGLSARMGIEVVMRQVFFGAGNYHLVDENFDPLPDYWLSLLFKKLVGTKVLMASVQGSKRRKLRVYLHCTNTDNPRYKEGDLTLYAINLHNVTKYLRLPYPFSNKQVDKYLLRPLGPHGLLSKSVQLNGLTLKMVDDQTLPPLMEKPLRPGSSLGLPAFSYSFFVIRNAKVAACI
# T2 sequence (Q9Y251 36-109 limits assumed): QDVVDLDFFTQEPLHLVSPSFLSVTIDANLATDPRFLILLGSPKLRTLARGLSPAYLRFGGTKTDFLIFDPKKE
# How it was run: as §1
# recombinant human KL = molecular target: T3, recombinant human KL (Homo sapiens, UniProt Q9UEF7); experiment: GUSB-specificity of substrate deconjugation; format: biochemical; conditions: 37°C, 50 mM sodium acetate buffer pH 5
# T3 sequence (Q9UEF7 34-1012): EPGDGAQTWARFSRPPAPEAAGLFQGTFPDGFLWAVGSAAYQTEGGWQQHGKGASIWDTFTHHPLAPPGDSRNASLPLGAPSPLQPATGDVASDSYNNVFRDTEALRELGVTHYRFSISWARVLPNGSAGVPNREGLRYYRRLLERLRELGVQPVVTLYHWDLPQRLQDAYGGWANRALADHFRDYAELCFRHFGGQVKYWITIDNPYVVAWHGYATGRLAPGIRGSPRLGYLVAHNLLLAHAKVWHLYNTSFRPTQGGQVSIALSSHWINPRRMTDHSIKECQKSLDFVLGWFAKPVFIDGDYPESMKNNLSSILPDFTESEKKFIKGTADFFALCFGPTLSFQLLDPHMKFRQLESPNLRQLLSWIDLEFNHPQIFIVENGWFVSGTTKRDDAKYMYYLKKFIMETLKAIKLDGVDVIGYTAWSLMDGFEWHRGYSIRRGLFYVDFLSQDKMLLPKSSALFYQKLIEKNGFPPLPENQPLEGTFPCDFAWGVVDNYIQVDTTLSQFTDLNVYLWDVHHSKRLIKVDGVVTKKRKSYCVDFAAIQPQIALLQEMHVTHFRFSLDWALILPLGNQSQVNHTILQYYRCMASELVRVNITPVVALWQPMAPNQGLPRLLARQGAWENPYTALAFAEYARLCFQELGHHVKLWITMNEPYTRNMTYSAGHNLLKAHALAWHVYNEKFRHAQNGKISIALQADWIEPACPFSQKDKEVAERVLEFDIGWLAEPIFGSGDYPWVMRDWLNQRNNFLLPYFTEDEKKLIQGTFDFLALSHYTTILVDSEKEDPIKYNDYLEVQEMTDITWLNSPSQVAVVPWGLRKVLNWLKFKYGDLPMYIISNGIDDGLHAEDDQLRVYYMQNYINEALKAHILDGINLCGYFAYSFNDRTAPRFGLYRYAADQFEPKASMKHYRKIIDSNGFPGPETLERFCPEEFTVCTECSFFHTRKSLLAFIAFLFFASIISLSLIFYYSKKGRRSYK
# How it was run: as §1
# GUSB [1] = molecular target: T4, GUSB (Mus musculus, UniProt P12265); format: in vivo, C57BL/6J mice; conditions: SL 1 g/kg IP 1 h before oral curcumin 500 mg/kg
# T4 sequence (P12265 23-648): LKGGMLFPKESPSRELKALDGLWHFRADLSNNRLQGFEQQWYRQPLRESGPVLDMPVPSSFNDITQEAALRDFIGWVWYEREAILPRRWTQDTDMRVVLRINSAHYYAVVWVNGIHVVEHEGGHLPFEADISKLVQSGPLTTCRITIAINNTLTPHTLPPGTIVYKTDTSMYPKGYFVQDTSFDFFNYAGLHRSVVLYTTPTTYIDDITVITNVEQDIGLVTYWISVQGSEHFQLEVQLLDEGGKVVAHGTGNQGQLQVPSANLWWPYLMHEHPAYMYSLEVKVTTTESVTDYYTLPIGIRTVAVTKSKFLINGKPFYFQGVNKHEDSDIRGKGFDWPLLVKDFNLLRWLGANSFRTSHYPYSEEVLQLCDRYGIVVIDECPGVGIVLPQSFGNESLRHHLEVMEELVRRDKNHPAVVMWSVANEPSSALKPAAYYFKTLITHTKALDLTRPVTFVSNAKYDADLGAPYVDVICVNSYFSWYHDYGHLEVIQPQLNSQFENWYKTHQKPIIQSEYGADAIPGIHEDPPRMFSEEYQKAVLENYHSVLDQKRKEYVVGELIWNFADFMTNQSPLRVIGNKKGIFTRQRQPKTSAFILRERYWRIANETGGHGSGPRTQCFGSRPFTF
# How it was run: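 Mice were pretreated with saccharolactone (1 g/kg in saline, IP) 1 h before oral gavage of 500 mg/kg curcumin in DMSO. Serum (clotted 10 min RT, 8,000 g 10 min) and marrow were taken at 30 min. Marrow was resuspended in 50 mM sodium acetate pH 5 and held 2 h on ice. Aglycone curcumin and curcumin-glucuronide were measured by LC/MS after HLB extraction.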
# GUSB [2] = molecular target: T4, GUSB; experiment: Ex vivo saccharolactone added to marrow suspensions from curcumin-treated mice; format: biochemical, C57BL/6J mice; conditions: 10 mM SL in sodium acetate buffer
# How it was run: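 Female 4-week C57BL/6J mice were gavaged with 500 mg/kg oral curcumin in DMSO. Leg marrow was spun out (10,000 g, 15 s) at 30 min and resuspended in 50 mM sodium acetate pH 5 with or without 10 mM saccharolactone. It was held 2 h on ice, then supernatants were taken. Aglycone and glucuronide were quantified by LC/MS (HLB extraction, C18, SRM) as % of total curcumin. n=3–4/group.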
# GUSB [3] = molecular target: T4, GUSB; format: biochemical, C57BL/6NJ mice; conditions: SL 10 mM, 10 μM curcumin-glucuronide, 2 h, 37°C
# RAW 264.7 cells = experiment: RAW 264.7 cell viability; format: cell-based, murine; conditions: at approximately 3 μM; data not shown
# [4] = format: in vivo; conditions: C57BL/6J mice
# [5] = format: in vivo, mice (C57BL/6J, C3H/HeJ)
# How it was run: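 Oral gavage of 500 mg/kg in DMSO to C57BL/6J and C3H/HeJ mice (n=3–4/group), with sampling at 30 min under isoflurane. Marrow pellets were suspended in 50 mM sodium acetate pH 5 for 2 h on ice and centrifuged. Serum was acidified to pH 5 with HCl before HLB extraction and LC/MS. Marrow concentrations were corrected to pellet volume, assuming density 1.06 g/ml. Mean ± SEM.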
# [6] = format: in vivo, mice (C57BL/6J, C3H/HeJ, mps/mps)
# How it was run: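 Test compound dosed IP at 100 mg/kg in DMSO to 15-week female BL/6J, female HeJ and male mps/mps mice (n=3–5/group). Blood and marrow were taken under isoflurane at 20 min. Marrow pellets were resuspended in 50 mM sodium acetate pH 5 and held 2 h on ice, then supernatants were kept. Serum was acidified to pH 5, and aglycone and glucuronide were measured by HLB solid-phase extraction and LC/MS. Mean ± SEM.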
smiles,measurement,setting,value
"O=C1OC(c2ccc(O)cc2)(c2ccc(O[C@@H]3O[C@H](C(=O)O)[C@@H](O)[C@H](O)[C@H]3O)cc2)c2ccccc21 (stereo partly shown) [glucuronidated PheP, Phenolphthalein-glucuronide]",Rate of cleavage by GUSB,recombinant human GUSB,23.5 nmol PheP/nmol enzyme/min
same,Rate of cleavage by HPSE,recombinant human HPSE,0.14 nmol PheP/nmol enzyme/min
same,Rate of cleavage by KL,recombinant human KL,1.0 nmol PheP/nmol enzyme/min
"Cc1cc(=O)oc2cc(O[C@@H]3O[C@H](C(=O)O)[C@@H](O)[C@H](O)[C@H]3O)ccc12 [glucuronidated 4-MU, 4-methylumbelliferyl-glucuronide]",Rate of cleavage by GUSB,recombinant human GUSB,2.64 nmol 4-MU/pmol enzyme/min
same,Rate of cleavage by HPSE,recombinant human HPSE; without effect,< 0.007 nmol 4-MU/nmol enzyme/min
same,Rate of cleavage by KL,recombinant human KL; without effect,< 0.007 nmol 4-MU/nmol enzyme/min
"O.O=C(O)[C@@H](O)[C@H]1OC(=O)[C@H](O)[C@H]1O [saccharolactone, D-Saccharic acid 1,4-lactone monohydrate]",Aglycone curcumin levels in marrow suspensions after in vivo inhibitor treatment,GUSB [1],no longer detectable
same,Effect on serum levels of aglycone curcumin,GUSB [1]; data not shown,unchanged
same,Aglycone curcumin in marrow suspensions with inhibitor added ex vivo,GUSB [2],not detected
same,Effect on deconjugation of GC in marrow-conditioned media,GUSB [3],inhibitable
"COc1cc(/C=C/C(=O)CC(=O)/C=C/c2ccc(O)c(OC)c2)ccc1O [aglycone curcumin, curcumin]",Effect on RAW 264.7 cell viability,RAW 264.7 cells,did not alter
same,Aglycone curcumin as share of total curcumin in serum,"[4]; 30 min post oral dose, n=11",0.24% ± 0.07%
same,Aglycone curcumin as share of total curcumin in lyophilized whole bone marrow,"[4]; post oral dose, n=8",0.77% ± 0.21%
same,Aglycone curcumin as share of total curcumin in perfusing serum,"[5]; 30 min post oral dose, C57BL/6J",0.1–0.2 % of total curcumin
same,Concentration in serum,"[5]; C3H/HeJ, 30 min after oral 500 mg/kg curcumin, mean (SEM)",nd (≤0.01) μM
same,Absolute and relative amounts of marrow aglycone curcumin lower in HeJ vs BL/6J,"[5]; oral 500 mg/kg curcumin, 30 min",59–65%
same,Aglycone curcumin as share of circulating total curcumin,"[6]; BL/6J serum, IP curcumin",< 4%
same,Aglycone curcumin as share of total in ex vivo bone marrow suspensions,"[6]; BL/6J, IP curcumin",51 % of total
same,Bone marrow aglycone curcumin (% of total curcumin) lower vs BL/6J,"[6]; HeJ mice, IP curcumin",73%
same,Bone marrow aglycone curcumin (% of total curcumin) decrease vs BL/6J,"[6]; mps/mps mice, IP curcumin",88%
same,Increase of circulating curcumin concentrations vs BL/6J,"[6]; mps/mps mice, IP curcumin",3.2 fold
same,Concentration in serum,"[6]; mps/mps, 20 min after IP 100 mg/kg curcumin, mean (SEM)","22.8 (6.9)^a,b μM"
